Measurements of several laboratories.
Protocols differ between the studies behind these lines.
Target: MAP/microtubule affinity-regulating kinase 3 (MARK3, Homo sapiens, UniProt P27448)

assay	conditions	endpoint	value	Structure (SMILES)
enzyme activity, inhibitor	1 µM	inhibition	95%	CO[C@@H]1[C@H](N(C)C(=O)c2ccccc2)C[C@H]2O[C@]1(C)n1c3ccccc3c3c4c(c5c6ccccc6n2c5c31)C(=O)NC4
cell-free assay, competition with immobilised ligand	25 µM	remaining binding	78%	N#Cc1ccc(NC(=O)Nc2ccccc2)cc1
binding	1 µM	remaining binding	43%	CN1CCN(C(=O)c2ccc(NC(=O)Nc3ccc(N(C)c4ccnc(Nc5ccc(CS(C)(=O)=O)cc5)n4)cc3)cc2)CC1
enzyme activity, inhibitor	1 µM	activity vs control	120%	CC(C)S(=O)(=O)c1ccc2nccc(Nc3ccc4sc(C5CCCC5)nc4c3)c2c1
binding	1 µM	remaining binding	104%	COc1ccc2oc(-c3ccc4nc(N)oc4c3)c/c(=N\c3ccccc3NC(=O)CCN)c2c1
binding, competition with immobilised ligand	0.5 µM	remaining binding	91%	CCCCC(=O)Nc1ccc(-c2ccc3ncn(CCC)c(=O)c3c2)cn1
enzyme activity, inhibitor	0.1 µM	inhibition	-0.763%	Cc1cc(O)c(-c2ccc([C@@H](C)CN(C)C)cc2)c2c1[nH]c(=O)c1sccc12
cell-free assay	1 µM	remaining signal	42%	C#Cc1cnc(Nc2ccnc(CO)c2)nc1Nc1ccccc1S(C)(=O)=NC#N (centres unmarked)
binding	1 µM	remaining binding	97%	Cc1ccc(NC(=O)c2ccnc(C(F)(F)F)c2)cc1-c1cc(OCCO)nc(N2CCOCC2)c1
enzyme activity, inhibitor	1 µM	inhibition	0%	CC#CC(=O)N1CCC[C@H]1c1nc(-c2ccc(C(=O)Nc3ccccn3)cc2)c2c(N)nccn12
binding	0.1 µM	remaining binding	100%	C1=C/COCc2cc(ccc2OCCN2CCCC2)Nc2nccc(n2)-c2cccc(c2)COC/1
